From publication PMC2764440 (Nucleic Acids Research, 2009)

Columns and labels:
CD4+ T-cells = test: T-cell proliferation assay; assay type: cell-based, mouse; settings: 1-MT 0.75 mM
In short: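 CD4+ responder T cells from C3H mouse spleens (10^5/well, anti-CD3/CD28 bead-stimulated) were co-cultured 3 days with 5 × 10^4 mitomycin C-treated (40 µg/ml, 30 min) MCEC. The MCEC were untransfected or transfected with test peptide carrying IDO or GFP plasmid, with or without 0.75 mM final 1-methyl-dl-tryptophan. [3H]thymidine (1 µCi/well) was added and incorporation was counted 16 h later.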

MCEC [1] = test: Inhibitor studies: uptake of F complexes; assay type: cell-based; settings: Mus musculus, read-out: reduction (inhibition) of uptake of F complexes
In short: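 Mouse corneal endothelial cells (MCEC; DMEM, 10% FBS, full serum) were seeded at 2.2 × 10^5/well one day before. Complexes of test peptide with Cy5-labelled luciferase plasmid were formed in 10 mM phosphate buffer pH 7.0, added with inhibitor at non-toxic working levels, and incubated 3 h at 37°C. Cells were washed, trypsinised and read by flow cytometry (mean fluorescence, 10 000 gated cells), relative to vehicle (DMSO or water) = 100%.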

MCEC [2] = test: Inhibitor studies: luciferase gene expression mediated by F complexes; assay type: cell-based, mouse

Question: For Cn1cc(CC(N)C(=O)O)c2ccccc21 (racemic) [1-MT, 1-methyl-DL-tryptophan], which “effect on the inhibition of T-cell proliferation by IDO-transfected MCEC” value (CD4+ T-cells) is on record?
Answer: reversed

Question: With CCN(c1nc(N)c(C(=O)NC(=N)N)nc1Cl)C(C)C [EIPA, 5-(N-ethyl-N-isopropyl)amiloride] as the molecule, how does the inhibition at 25 µg/mL (MCEC [1]) read?
Answer: 32.9%

Question: With CCCCC[C@@H](O)[C@H]1C(=O)O[C@H](C)[C@@H](O)/C=C/C=C/C=C/C=C/C=C(\C)[C@@H](O)C[C@H](O)C[C@H](O)C[C@H](O)C[C@H](O)C[C@H](O)C[C@@H]1O [Filipin, filipin III] as the molecule, how does the inhibition at 1 µg/mL (MCEC [1]) read?
Answer: 48.6%

Question: For C=C1[C@@H](C)[C@H]2[C@H](Cc3ccccc3)NC(=O)[C@]23[C@H](OC(C)=O)/C=C/[C@@](C)(O)C(=O)[C@@H](C)C/C=C/[C@H]3[C@@H]1O [cytochalasin, cytochalasin D], which inhibition at 5 µg/mL (MCEC [1]) is on record?
Answer: 58.5%

Question: Which inhibition at 6.8 µg/mL (MCEC [1]) does the source give for O=C(N/N=C/c1ccc(O)c(O)c1)c1cc2ccccc2cc1O [dynasore] here?
Answer: 64.7%

Question: What about the “toxicity during the longer incubation period used for gene expression assays” value (MCEC [2]; dynasore 6.8 µg/ml, MCEC) of the same molecule?
Answer: pronounced toxicity

Question: COC(=O)Nc1nc2ccc(C(=O)c3cccs3)cc2[nH]1 [nocodazole] was tested. Which inhibition at 4.5 µg/mL (MCEC [1]) did it give?
Answer: 58.2%

Question: And the “increase of gene expression mediated by F complexes” value (MCEC [2]; nocodazole 4.5 µg/ml, N/P 20, luciferase 72 h later, relative to vehicle control)?
Answer: 2.35 times
